Compound activity (PubChem BioAssay)
SUMO1-SIM PPI: alters human SUMO1 binding to SIM partners; 0.33% of 360,000 active; inhibition, % at 20 µM; AID 602429; P63165; SUMO1 binding to a labelled peptide, TR-FRET, 1 h; in the data active means inhibition above about 37%
LMPTP block: LMPTP (human) inhibition. P24666. recombinant LMPTP-A, OMFP fluorogenic substrate, fluorescence intensity. inhibition, % at 20 µM. 0.22% of 360,000 active. AID 651560;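 active means compounds that cut the enzyme signal by at least half of the control window in the single-dose screen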
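Assay system: LMPTP-A phosphatase enzyme | Input: 0.625 nM enzyme | Also added: Fluorogenic phosphatase substrate OMFP at 400 µM final | Compound dosing: One test concentration per compound, 20 µM, with 3% DMSO overall | Schedule: 50 min enzyme reaction at room temperature, protected from light | Signal: Fluorescence intensity | Benchmarks: no-enzyme and uninhibited controls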
Scp1 inh: blocks human Scp-1 phosphatase activity | Recombinant Scp1, phosphopeptide, malachite green phosphate absorbance | inhibition, % at 20 µM | 0.88% of 340,000 active | AID 493091;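 active means inhibition above about 50% at 20 µM, limit read from the data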
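Test system – truncated SCP-1 phosphatase (76-261aa) · Reagent – Phosphorylated 17-residue peptide substrate · Incubation – 45 min room-temperature reaction, 5 min colour, 30 min stabiliser · Detection – colorimetric phosphate reagent with accelerator and stabiliser, absorbance at 630 nm · Measure – % inhibition at 20 µM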
DNMT1 inh: DNMT1 (human) enzyme inhibition. P26358. DNMT1 molecular beacon, Hinp1I cleavage, fluorescence. inhibition (reported as % activation of signal), % at 10 µM. 0.83% of 360,000 active; in the data active means inhibition above about 50%
GRK2 aptamer HTS: blocks RNA aptamer binding to human GRK2; P25098; bead flow cytometry, FAM-aptamer displacement from GRK2; inhibition of aptamer binding, % at 10 µM; 0.59% of 330,000 active; AID 488847;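 active means inhibition of aptamer binding above 40%, roughly 3 SD of noise, on plates passing a quality check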;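 further: median bead fluorescence of bound FAM aptamer so fluorescent compounds give negative values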
Target sequence (P25098 whole entry, looked up): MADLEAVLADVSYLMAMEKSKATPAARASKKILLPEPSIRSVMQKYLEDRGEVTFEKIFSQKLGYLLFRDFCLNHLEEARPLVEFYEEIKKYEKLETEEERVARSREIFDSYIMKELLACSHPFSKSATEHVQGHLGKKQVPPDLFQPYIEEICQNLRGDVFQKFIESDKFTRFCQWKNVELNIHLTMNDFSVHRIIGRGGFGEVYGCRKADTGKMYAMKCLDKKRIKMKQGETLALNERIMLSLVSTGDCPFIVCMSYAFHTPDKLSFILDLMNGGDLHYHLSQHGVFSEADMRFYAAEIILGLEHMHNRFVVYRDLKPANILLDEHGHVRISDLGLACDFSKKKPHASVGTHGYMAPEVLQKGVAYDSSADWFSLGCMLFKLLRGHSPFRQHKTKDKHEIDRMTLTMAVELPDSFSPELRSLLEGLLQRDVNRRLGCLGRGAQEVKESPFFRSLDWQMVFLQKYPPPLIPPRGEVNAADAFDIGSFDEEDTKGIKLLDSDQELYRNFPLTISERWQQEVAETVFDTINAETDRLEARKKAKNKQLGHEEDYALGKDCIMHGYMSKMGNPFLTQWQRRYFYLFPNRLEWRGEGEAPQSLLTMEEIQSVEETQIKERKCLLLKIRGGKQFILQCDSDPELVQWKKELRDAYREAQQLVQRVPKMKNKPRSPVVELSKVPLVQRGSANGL
STEP block: STEP (human) phosphatase inhibition | P54829 | 0.25% of 360,000 active | recombinant STEP, OMFP fluorogenic substrate, fluorescence | inhibition, % at 20 µM;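 active means inhibition at 20 µM, scaled per plate between control wells, above about 37%, limit read from the data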
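Also added – OMFP at 25 µM · Test system – STEP tyrosine phosphatase · Technique – FITC-channel fluorescence of OMFP product · Schedule – 20 min at room temperature, dark · Evaluation – control-normalized % inhibition with plate pattern correction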
GRK2 CP1: human GRK2 inhibition confirmation, cherry pick 1. aptamer displacement, % at 10 µM. shares compounds with GRK2 aptamer HTS. 4% of 2,000 active. bead-bound GRK2, FAM-aptamer displacement, flow cytometry;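 active means aptamer displacement above 40%, near three times the noise of non-fluorescent compounds, on plates passing quality checks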;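 further: negative values mostly reflect intrinsic compound fluorescence rather than true enhancement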
Aptamer quench SP: aptamer fluorescence quenching in GRK2 counter-screen. shares compounds with GRK2 aptamer HTS. Carboxyfluorescein RNA aptamer on beads, flow cytometry quenching; hits give low values. fluorescence response (% of DMSO), % at 10 µM. 2,000 tested, under 10 active;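 active means compounds that quench the bead-bound fluorescent RNA probe, cutting fluorescence to under half of the solvent control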;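 further: counterscreen run without GRK2 so only probe quenching by compound is measured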
GRK2 confirm 2: confirmation of human GRK2 inhibitors binding RNA aptamer site | inhibition of aptamer binding, % at 10 µM | bead-bound GRK2, FAM-aptamer displacement, flow cytometry | shares compounds with GRK2 aptamer HTS | 360 tested, under 10 active | AID 504782;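 active means inhibition of aptamer binding above 40%, about triple the noise seen with nonglowing compounds, on plates passing quality control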;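 further: negative values mostly come from compounds that fluoresce themselves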
FAM quench CP2: aptamer fluorescence quenching in GRK2 counter-screen | shares compounds with GRK2 aptamer HTS | carboxyfluorescein RNA aptamer beads, flow cytometry quenching; hits give low values | fluorescence response vs DMSO, % at 10 µM | 360 tested, under 10 active | AID 588494;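 active means response vs DMSO under 50%, meaning signal dropped by over half, treated as fluorescence quencher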;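 further: labelled aptamer on streptavidin beads without GRK2 as a quench counter-screen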
Each line names hits and unclear results; the compound was inactive in the other large screens (follow-up assays come after a bar, where shown). Only some compounds are listed: those with a hit (about 2.1% of all), similar ones and a draw of the others.

CCN(CC(=O)Nc1cccc(OC)c1)C(=O)C1CC(=O)N(Cc2ccccc2Cl)C1 (stereo not given)	none (no result: Scp1 inh, GRK2 aptamer HTS)
CC(=O)N(c1ccccc1)c1ccc([N+](=O)[O-])cc1[N+](=O)[O-]	none | GRK2 confirm 2 inactive | FAM quench CP2 inactive
O=C(C1CC(=O)N(c2ccccc2)C1)N1CCN(c2ccc(F)cc2)CC1 (stereo not given)	none
CCC(=O)c1ccc(OCC(O)CN2CCc3ccccc3C2)cc1 (stereo not given)	GRK2 aptamer HTS 54.0 | GRK2 CP1 inactive | Aptamer quench SP inactive
CC(=O)c1c(C)[nH]c(C(=O)CN2C(=O)NC(C)(c3ccc(C)cc3)C2=O)c1C (stereo not given)	GRK2 aptamer HTS 54.0 | GRK2 CP1 inactive | Aptamer quench SP inactive
C=C(C)CSc1nc2sc3c(c2c(=O)n1-c1ccccc1)CCN(C)C3	none | GRK2 CP1 inactive | Aptamer quench SP inactive
CC(C)CCN1C(=O)c2ccc(C(=O)Nc3ccc(O)cc3C(=O)O)cc2C1=O	none
CCOC(=O)c1cccc(NC(=O)CNC(=O)C2CCCCC2)c1	GRK2 aptamer HTS 54.0 | GRK2 CP1 inactive | Aptamer quench SP inactive
C(=Cc1nc2ccccc2o1)c1ccc2c(c1)OCO2	none (no result: Scp1 inh, GRK2 aptamer HTS)
COc1ccc(S(=O)(=O)NCc2ccc3c(c2)OCO3)cc1C	GRK2 aptamer HTS 71.0 | GRK2 CP1 inactive | Aptamer quench SP inactive
CCOc1ccc(NC2CCCCC2NS(=O)(=O)c2ccccc2)cc1 (stereo not given)	GRK2 aptamer HTS 49.0 | GRK2 CP1 inactive | Aptamer quench SP inactive
CCN(CC)CCn1c(OC)cc(=O)[nH]c1=O	GRK2 aptamer HTS 69.0 | GRK2 CP1 inactive | Aptamer quench SP inactive
CCC(CC)C(=O)OCC(=O)Nc1ccc(S(=O)(=O)N2CCOCC2)cc1OC	GRK2 aptamer HTS 51.0 | GRK2 CP1 inactive | Aptamer quench SP inactive
CC(COC(=O)c1ccccc1)(COC(=O)c1ccccc1)/[N+]([O-])=C/c1ccccc1	none
CC(OC(=O)c1ccc([N+](=O)[O-])s1)C(=O)NC1CCCCC1C (stereo not given)	DNMT1 inh 71 | GRK2 CP1 inactive | Aptamer quench SP inactive
Cc1ccc(C(=O)Nc2cccc(-c3ccc(N4CCOCC4)nn3)c2)cc1C	none | GRK2 CP1 inactive | Aptamer quench SP inactive
COc1cccc(CNS(=O)(=O)c2c(C(=O)N3CCCCCC3)c(C)n(C)c2C)c1	none
CCc1ccccc1N1C(=O)C(Cl)=C(N2CCOCC2)C1=O	none
Cc1cc(N2CCN(C)CC2)nc2ccc(NC(=O)CCC(=O)NCCCOC(C)C)cc12	GRK2 aptamer HTS 93.0 | GRK2 CP1 inactive | Aptamer quench SP inactive
O=C(NCc1ccco1)C1(c2ccccc2)CCCC1	none
CC(C)=NN1C(c2nonc2N)=NOC1(C)C	none | GRK2 CP1 inactive | Aptamer quench SP inactive
Cc1ccc(C(=O)NCCCNCCCNC(=O)c2ccc(C)nc2)cn1	GRK2 aptamer HTS 45 | GRK2 CP1 inactive | Aptamer quench SP inactive
Cc1c(C(=O)Nc2ccc(F)cc2)oc2ccc(S(=O)(=O)N3CC(C)CC(C)C3)cc12 (stereo not given)	none | GRK2 CP1 inactive | Aptamer quench SP inactive
CC(=O)N1CCc2cc(S(=O)(=O)CCC(=O)NCc3ccc4c(c3)OCO4)ccc21	none
